Measured values from different studies.
Target: Discoidin domain-containing receptor 2 (DDR2, Homo sapiens, UniProt Q16832)
Residues used in one study (Q16832 1-855): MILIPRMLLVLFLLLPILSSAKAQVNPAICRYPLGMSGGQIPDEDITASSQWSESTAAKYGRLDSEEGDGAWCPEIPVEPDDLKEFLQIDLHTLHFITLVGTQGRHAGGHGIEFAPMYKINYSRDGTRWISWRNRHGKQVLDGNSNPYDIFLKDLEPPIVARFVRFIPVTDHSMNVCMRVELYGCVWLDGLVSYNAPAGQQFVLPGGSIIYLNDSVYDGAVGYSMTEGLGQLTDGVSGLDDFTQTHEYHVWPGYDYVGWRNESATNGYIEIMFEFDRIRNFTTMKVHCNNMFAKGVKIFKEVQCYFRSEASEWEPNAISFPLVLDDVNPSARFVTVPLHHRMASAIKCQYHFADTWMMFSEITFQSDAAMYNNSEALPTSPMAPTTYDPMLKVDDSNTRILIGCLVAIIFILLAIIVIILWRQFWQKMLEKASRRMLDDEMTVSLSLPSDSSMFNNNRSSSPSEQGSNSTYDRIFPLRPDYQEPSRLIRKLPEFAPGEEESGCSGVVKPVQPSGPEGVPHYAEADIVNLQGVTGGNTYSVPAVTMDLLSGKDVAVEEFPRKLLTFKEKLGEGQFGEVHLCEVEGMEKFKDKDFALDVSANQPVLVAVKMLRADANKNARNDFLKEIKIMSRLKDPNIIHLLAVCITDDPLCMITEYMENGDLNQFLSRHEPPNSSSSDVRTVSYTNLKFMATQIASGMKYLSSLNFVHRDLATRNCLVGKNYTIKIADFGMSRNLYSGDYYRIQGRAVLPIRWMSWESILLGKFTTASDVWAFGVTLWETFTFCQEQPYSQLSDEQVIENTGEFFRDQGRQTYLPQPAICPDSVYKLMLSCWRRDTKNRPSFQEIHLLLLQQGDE

COc1cc2c(N3CCN(C(=O)Nc4ccc(OC(C)C)cc4)CC3)ncnc2cc1OCCCN1CCCCC1 has a remaining signal of 102% (cell-free assay; 0.5 µM).
Cc1[nH]c(/C=C2\C(=O)Nc3ccc(F)cc32)c(C)c1C(=O)N[C@H]1CCN(C(=O)N(C)C)C1 has a remaining activity of 107% (enzyme activity; inhibitor; 1 µM).
For Nc1ncnc2occ(-c3ccc(NC(=O)Nc4cc(C(F)(F)F)ccc4F)cc3)c12, the remaining signal was 1.4% (cell-free assay; 20 µM).
Cc1ccc(NC(=O)c2ccc(C)c(C(F)(F)F)c2)cc1C#Cc1nn(C2CCC(O)CC2)c2ncnc(N)c12 (stereo not shown) gave a remaining signal of 16% (cell-free assay; 10 µM).
The remaining signal of O=C1NC(=O)c2cc(Nc3ccc(F)cc3)c(Nc3ccc(F)cc3)cc21 is reported as 99.6% (cell-free assay; 0.5 µM).
For CS(=O)(=O)N1CCCC(NC(=O)[C@H](CCC2CCCCC2)NC(=O)c2ccc(CNC(=O)c3cnc4ccccn34)cc2)C1 (stereo partly shown), the remaining binding was 0% (cell-free assay; competition with immobilised ligand; 0.1 µM).
The activity vs control of Cc1ccc(C(=O)NCc2ccsc2)cc1C#Cc1cn(C(C)C)c2ncnc(N)c12 is reported as 4% (enzyme activity; inhibitor; 1 µM).
Cc1ccc(C(=O)Nc2ccc(CN3CCN(C)CC3)c(C(F)(F)F)c2)cc1C#Cc1cnc2cccnn12 has a remaining signal of 0.3% (cell-free assay; 23.5 nM).
With CS(=O)(=O)c1cc(C2(NC(=O)c3cncc4c3cnn4-c3ccc(F)cc3)CC2)ccn1 the remaining binding was 100% (cell-free assay; competition with immobilised ligand; 1 µM).
With O=C(Nc1cnn(-c2csc(C(=O)NC3COC3)c2)c1)Nc1ccccc1Cl the remaining activity was 99.8% (enzyme activity; inhibitor; 5 µM).
The remaining activity of COc1cc(Cl)c(C(=O)N[C@@H](CN[C@H]2CC[C@@H](N)CC2)Cc2ccc(C#N)cc2)cc1-c1ccc(CN[C@H](C)c2ccc(C)cc2)o1 is reported as 104% (enzyme activity; inhibitor; 1 µM).
The inhibition of CNC(=O)c1cc(Oc2ccc(NC(=O)Nc3ccc(Cl)c(C(F)(F)F)c3)cc2)ccn1 is reported as 108% (enzyme activity; inhibitor; 0.3 µM).
With Cc1noc([C@H]2C[C@@H](c3ccc(C(F)(F)F)cc3)CN(C(=O)N3CCS(=O)(=O)C3)C2)n1 the remaining binding was 74% (cell-free assay; competition with immobilised ligand; 1 µM).
For CC(C)(C)c1nc2c(s1)c1nc(N)ncc1c1ccc(NS(=O)(=O)c3c(F)cccc3F)c(F)c12, the remaining activity was 69% (enzyme activity; inhibitor; radiometric; 1 µM).
The remaining binding of C[C@@H]1CN(c2cc(-c3n[nH]c4ccc(OC5(C)CC5)cc34)ncn2)C[C@H](C)O1 is reported as 82% (cell-free assay; competition with immobilised ligand; 0.1 µM).
With Cc1cnc(NC2CCOCC2)nc1-n1cnc(C(=O)NC(CN)c2cc(F)cc(Cl)c2)c1 (stereo not shown) the remaining activity was 102% (enzyme activity; inhibitor; radiometric; 1 µM).
